Assay results from ChEMBL document CHEMBL3853327 (J Med Chem, 2016).
pEC50: −log10 of the molar value.

Experiments:
[1] = Tmax in Sprague-Dawley rat plasma at 16 mg/kg administered through oral gavage measured at 5 mins to 24 hrs post dosing by LC/MS analysis; format: ADME, organism-based; conditions: in vivo
Method in brief: (§1)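 Male Sprague-Dawley rats, ten randomly split into two groups (n = 5), single gavage dose of 8 or 16 mg·kg−1 in PEG 400/normal saline (70/30, V/V). Jugular sinus blood into heparinized tubes at 5 min to 24 h; plasma separated at 2200g for 8 min, stored −20 °C. Methanol precipitation with internal standard, LC-MS quantitation against plasma standard curves. Parameters reported as mean ± SD.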

[2] = Apparent volume of distribution during terminal phase in Sprague-Dawley rat plasma at 8 mg/kg administered through oral gavage measured at 5 mins to 24 hrs post dosing by LC/MS analysis; format: ADME, organism-based; conditions: read-out: Vz/F; method in brief: as §1
[3] = test system: Human immunodeficiency virus 1; assay: Antiviral activity against HIV1 3B harboring reverse transcriptase Y188L mutant infected in human MT4 cells assessed as protection against virus induced cytotoxicity after 5 days by MTT assay; format: functional, cell-based; conditions: Human immunodeficiency virus 1, 3B, MT4, 120 h
Method in brief: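 MTT cytopathicity assay in MT-4 cells (6 × 10^5 cells/mL). Compounds serially diluted 5-fold in triplicate wells, run in parallel on infected and mock-infected cells. Virus added at 100−300 CCID50 per well. Viability read spectrophotometrically at 540 and 690 nm after 5 days, using the median OD of three wells. EC50 is the concentration giving 50% protection from viral cytopathogenicity.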

[4] = test system: Human immunodeficiency virus 1; assay: Fold resistance, ratio of EC50 for HIV1 3B harboring reverse transcriptase E138K mutant infected in human MT4 cells to EC50 for wild type HIV1 3B harboring reverse transcriptase infected in human MT4 cells; format: functional
Method in brief: (§2)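 Fold resistance is the EC50 against the mutant HIV-1 strain divided by the EC50 against WT IIIB. Both EC50s come from the MT-4 MTT cytoprotection assay (5-day read, 100−300 CCID50 inoculum).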

[5] = test system: Human immunodeficiency virus 1; assay: Fold resistance, ratio of EC50 for HIV1 3B harboring reverse transcriptase L100I mutant infected in human MT4 cells to EC50 for wild type HIV1 3B harboring reverse transcriptase infected in human MT4 cells; format: functional; method in brief: as §2
[6] = test system: Human immunodeficiency virus 1; assay: Fold resistance, ratio of EC50 for HIV1 3B harboring reverse transcriptase Y181C mutant infected in human MT4 cells to EC50 for wild type HIV1 3B harboring reverse transcriptase infected in human MT4 cells; format: functional; method in brief: as §2
[7] = AUC (0 to t) in Sprague-Dawley rat plasma at 8 mg/kg administered through oral gavage measured at 5 mins to 24 hrs post dosing by LC/MS analysis; format: ADME, organism-based; set-up: dose 8 mg/kg, time 0.083-24 hr, route oral; method in brief: as §1
[8] = MRT (0 to t) in Sprague-Dawley rat plasma at 8 mg/kg administered through oral gavage measured at 5 mins to 24 hrs post dosing by LC/MS analysis; format: ADME, organism-based; method in brief: as §1
[9] = Apparent half life in Sprague-Dawley rat plasma at 8 mg/kg administered through oral gavage measured at 5 mins to 24 hrs post dosing by LC/MS analysis; format: ADME, organism-based; conditions: in vivo; method in brief: as §1
[10] = Tmax in Sprague-Dawley rat plasma at 8 mg/kg administered through oral gavage measured at 5 mins to 24 hrs post dosing by LC/MS analysis; format: ADME, organism-based; conditions: in vivo; method in brief: as §1
[11] = VRT (0 to t) in Sprague-Dawley rat plasma at 16 mg/kg administered through oral gavage measured at 5 mins to 24 hrs post dosing by LC/MS analysis; format: ADME, organism-based; conditions: in vivo; method in brief: as §1

Compound: Cc1cc(C#N)cc(C)c1Oc1nc(NC2CCN(Cc3ccc(S(N)(=O)=O)cc3)CC2)nc2ccsc12
- Tmax [1]: 0.8 h
- Vd/F [2]: 38.2 L/kg
- pEC50 [3]: 8.52
- Ratio EC50 [4]: <3
- Ratio EC50 [5]: <3
- Ratio EC50 [6]: <3
- AUC(0-t) [7]: 1680 ng·h/mL
- MRT last [8]: 3.44 h
- t1/2(app) [9]: 2.51 h
- Tmax [10]: 1 h
- VRT(t) [11]: 9.29 hr2
